# BB579 growth dn: growth inhibitors of yeast BB579 in restrictive medium, primary screen, yeast lifespan-shortening project, S. cerevisiae | OD615, 48 h | inhibition, % at 10 µM | 0.51% of 140,000 active | AID 804, 2007;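 active means inhibition above a set limit, 3 SD over the mean compound inhibition, cut at about 44% in these data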
#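 Assay system: S. cerevisiae DeaD strain BB579 yeast. Medium: CSMM-D restrictive synthetic medium containing dextrose (glucose). Times: 4 h cell preincubation, 48 h compound exposure, 30 °C humidified. Signal: OD615 turbidity measurement. Benchmarks: positive control amphotericin B 10 µg/mL.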
# SDO1 yeast rescue: growth rescue of sdo1-depleted yeast, primary screen, S. cerevisiae, bone marrow failure model. S. cerevisiae sdo1-depleted JHY4D growth rescue, OD600 30 h; hits give high values; pdr5 snq2 efflux-pump mutant strain. z-score at 10 µM. 0.21% of 140,000 active;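 active means z-score above 3 at both the 24 hr and the 30 hr optical density reads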;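 further: z-score against mean and SD of all compound wells on the same plate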
# RAM inhibit: inhibitors of the yeast RAM network, primary screen, dse1pr::URA3 reporter, 5-FOA selection; S. cerevisiae dse1pr::URA3 reporter, 5-FOA growth OD615, 2 d; analog-sensitive cbk1-as2 kinase mutant strain; inhibition, % at 50 µM; 1.8% of 190,000 active;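 active means inhibition above a set limit, 3 SD over mean compound inhibition, cut at about 8.4% in these data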;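 further: 0% = DMSO-only wells with no growth and 100% = 10 µM 1-NA-PP1 full growth; inhibition rescues growth on 5-FOA so higher OD means more RAM inhibition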
# Yeast life ext: compounds extending yeast replicative lifespan, primary screen, S. cerevisiae, OD615; S. cerevisiae growth with nicotinamide; deaD strain in restrictive glucose medium; inhibition of the nicotinamide effect, % at 10 µM; 0.68% of 130,000 active; AID 775, 2007;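 active means inhibition above a set limit, placed 3 SD over the median of all compounds, cut at about 26% in these data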;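 further: 0% = nicotinamide-treated wells and 100% = cells grown without nicotinamide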
#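 Buffer or medium: CSMM-D glucose medium, restrictive; test system: modified budding yeast, DeaD strain; compound: single dose 10 µM compound, 0.25% DMSO; schedule: culture preincubation 4 h, compound exposure 48 h, both 30 °C; detection: optical density (absorbance) at 615 nm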
# An asterisk follows results filed as active; . = not tested or not shown. This is a sample that favours compounds with a hit; in the whole collection about 2.7% have one here.
SMILES,BB579 growth dn,SDO1 yeast rescue,RAM inhibit,Yeast life ext
O=C(O)CSc1cccc[n+]1[O-],90*,0.1,0,-3
COc1ccc(-c2cc(C)nc(SCC(=O)c3cccc([N+](=O)[O-])c3)n2)cc1,-31,-0.08,4,-11
O=C(O)c1ccccc1CSc1nc2ccccc2n1Cc1ccccc1C(=O)O,.,.,6,.
CC(C)(C)n1nnnc1C(c1cccnc1)N(Cc1ccccc1)Cc1ccco1 (stereo not drawn),-35,-0.98,0,-10
Cc1ccc(SCc2c(C#N)c3ccccc3n2C)cc1,-43,-0.58,8.7*,.
O=C(Nc1cccc([N+](=O)[O-])c1)C1CC(=O)N(C2CCCCC2)C1 (stereo not drawn),.,.,4,.
Cc1ccc(Nc2cc(C)nn2-c2nc(C)cc(C)n2)cc1,25,-1.2,0,-10
CCOc1cc(C)c(S(=O)(=O)Nc2ccc(F)cc2)cc1C,-20,-0.92,13*,-18
O=C(CC1CCCCC1)c1c(O)c2ccccc2oc1=O,-6,-0.3,9.6*,27
Cc1ccc2[nH]c(=O)c(CN(Cc3cccs3)Cc3nnnn3Cc3ccccc3)cc2c1,-38,-1.1,1,-3
COc1ccc(OCCNC2CCCC2)cc1,71*,-0.21,0,6
COc1ccc(C2C(=O)c3ccccc3C2=O)cc1,-28,-0.14,2,32*
CC1=CC=CN2C1=NC(=O)CC2(C)C(=O)N(CC(=O)NC1CCCC1)c1cc(C)cc(C)c1 (stereo not drawn),.,.,1,.
Cc1cc(CC(C)C)n(-c2nc3ccccc3c(=O)n2OCc2ccccc2)n1,-41,-0.4,9.8*,10
CC(C)n1cc(CN2CCN(CCc3ccccc3)C(CCO)C2)cn1 (stereo not drawn),.,.,2,.
CC(C)CCn1c(-c2nonc2N)nc2ccccc21,-58,-1.8,10*,.
Cc1cc(C(F)(F)F)c(C#N)c(N2CCOCC2)n1,-11,0.59,0,-5
CCn1c(COc2cccc(C)c2)nnc1SCC(=O)Nc1cccc(C(=O)OC)c1,-33,0.12,5,-11
COC(=O)c1cc(OC)c(OC)cc1NC(=S)N1CCCCC1,1,-0.53,0,-16
COc1ccccc1N(CC(O)Cn1c2ccccc2c2ccccc21)S(=O)(=O)c1ccccc1 (stereo not drawn),-26,-0.62,7,1
CCOC(=O)/C(=C\c1cn(C)c2ccccc12)[N+](=O)[O-],-15,-0.61,-1,44*
CCOC(=O)c1c(NC(=S)Nc2ccccc2)sc(C)c1C,-9,0.61,9.6*,.
CS(=O)(=O)Oc1ccc(Br)cc1/C=C1/N=C(c2ccco2)OC1=O,-15,-0.17,2,49*
C/C(CC(=O)N(C(C)C)C(C)C)=N\NC(=O)c1ccccc1Br,-13,0.89,2,7
O=C(Nc1nc(-c2ccccn2)cs1)C1COc2ccccc2O1 (stereo not drawn),93*,-3.4,0,-6
SMILES,BB579 growth dn,SDO1 yeast rescue,RAM inhibit,Yeast life ext
CC(NC(=O)CSCc1ccc(Br)cc1)c1ccccc1 (stereo not drawn),.,.,2,.
Cc1c(NC(=O)c2nn3c(C(F)(F)F)cc(-c4ccccc4)nc3c2Br)c(=O)n(-c2ccccc2)n1C,-6,-1.2,8.6*,-3
Cc1ccc(S(=O)(=O)N2CCC(=O)N(CCOCc3ccc(C(F)(F)F)cc3)CC2)cc1,-40,-0.84,1,8
CCCCCCC1C(C#N)=C(N)OC2=C1C(=O)CC(C)(C)C2 (stereo not drawn),-19,-0.89,4,40*
O=C(NC(=S)NC(c1ccccc1)c1ccncc1)c1ccccc1 (stereo not drawn),2,-0.85,-1,2
O=C(O)CCS(=O)(=O)c1nc(-c2cccs2)cc(C(F)(F)F)n1,-42,-0.22,0,19
CC1CCN(C(=O)COC(=O)c2ccc3c(c2)OCO3)CC1,.,.,-1,.
C/C(=N\OC(=O)c1ccc(F)cc1)c1sc(-c2ccccc2)nc1C,-21,-0.54,6,-5
Cc1c(C(=O)Oc2cccc3ccccc23)cnn1-c1ccccc1,-19,-0.2,8.6*,-5
CCCCNS(=O)(=O)c1ccc2nc(SCC(=O)Nc3cccc(F)c3)[nH]c2c1,-53,2.6,0,7
CCOP(=O)(OCC)C(Nc1cccc(C(F)(F)F)c1)c1ccc(C)cc1 (stereo not drawn),5,-0.27,5,1
COc1ccc(Cl)cc1NC(=O)CN(C)CC(=O)Nc1ccccc1N1CCOCC1,.,.,0,.
Cn1nnnc1SCc1nc2ccccc2s1,-22,0.78,1,-12
CC(C)C(OC(=O)CN1C(=O)COc2ccccc21)C(=O)NC1CCCC1 (stereo not drawn),-8,0.12,1,34*
Nc1c(C(=O)O)ccc2c1C(=O)c1ccccc1C2=O,.,.,0,.
COc1ccc(C=O)cc1Cn1c(C)cc(C)c(C#N)c1=O,.,.,2,.
CN1CCN(Cc2cc(COCc3ccccc3)c3cccnc3c2O)CC1,51*,-0.68,-1,-3
N#CC(c1cccc(Cl)c1)c1ccc2c(C(F)(F)F)cc(C(F)(F)F)nc2n1 (stereo not drawn),63*,-2.1,4,-11
CC[n+]1ccc(C(=O)NCc2ccccc2)cc1,.,.,1,.
CCOC(=O)C1=C(CSc2nc(-c3ccccc3)ccc2C#N)OC(N)=C(C#N)C1c1ccccc1 (stereo not drawn),-8,0.38,8.6*,-6
CCOC(=O)c1ccc(CN(Cc2ccc(C)cc2)S(=O)(=O)c2cccc([N+](=O)[O-])c2)cc1,-69,0.77,10*,17
O=C(NCCOc1ccc(F)cc1)c1ccccc1SCc1ccccc1,-34,-0.57,9.5*,7
CCNC(=S)N1CCc2cc(OC)c(OC)cc2C1COc1ccccc1OC (stereo not drawn),.,.,5,.
CC(=O)c1ccc(NC(=O)C2C3C=CC(C3=C(c3ccccc3)c3ccccc3)C2C(=O)O)cc1 (stereo not drawn),.,.,10*,.
CCCCC(=O)c1c(O)c2ccccc2oc1=O,40,0.76,-1,21
SMILES,BB579 growth dn,SDO1 yeast rescue,RAM inhibit,Yeast life ext
Cc1[nH]nc2nc3c(c(OC(=O)c4ccccc4)c12)c(=O)n(C)c(=O)n3C,23,-0.7,-1,52*
O=C(Nc1ccccc1)C1=C[C@H](c2ccc3c(c2)OCO3)C[C@H](OCc2ccc(CO)cc2)O1,.,.,9.4*,.
CCCCC(=O)NC(=S)Nc1cccc(Cl)c1N1CCCCC1,-47,-0.17,6,29*
O=C(/C(=C/c1ccc(Cl)cc1)c1nc2ccccc2[nH]1)c1cccs1,-25,-2.8,0,31*
COc1ccc(-c2cc(=O)c3ccccc3s2)cc1,-34,-1.8,8.8*,-29
CN=C1SC(C(=O)Nc2ccccc2Cl)CC(=O)N1c1ccc(OC(F)(F)Cl)cc1 (stereo not drawn),.,.,5,.
CCCCSc1nc(C)c(C(C)=O)cc1C#N,50*,1.7,10*,-16
COc1ccc(C(=O)NC(=S)NNC(=O)c2cnccn2)cc1OC,90*,0.25,3,-5
O=[N+]([O-])c1cc(S(=O)(=O)N2CCCC2)ccc1SCCO,.,.,2,.
COc1ccc(NC(=O)Cc2ccc(C)c(C)c2)cc1Cl,.,.,4,.
O=C(COC(=O)c1cc(=O)[nH]c(=O)[nH]1)NCc1ccccc1,1,0.98,1,-1

# Screening data as filed in PubChem.
